Series [1] concerns Hepatitis B virus. The series is described as follows: Antiviral activity against HBV infected in human HepG2(2.2.15) cells assessed as inhibition of viral DNA replication by measuring HBsAg and HBeAg production at TC50 after 9 days by EIA. The class given is functional, organism-based.
The nature of series [2]: Cytotoxicity against human HepG2(2.2.15) cells after 24 hours following 9 days of treatment by neutral red dye uptake assay. The class given is cell-based. Particulars: read-out: TC50. In outline: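 2.2.15 cells grown to confluence were treated with compound as in the antiviral assay, with untreated controls on each plate. Toxicity was measured by neutral red uptake (absorbance 510 nm, relative to untreated cells) 24 h after 9 days of treatment, giving TC50.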

Series [3] is described as follows: Selectivity index, ratio of TC50 for human HepG2(2.2.15) cells to IC50 for HBV. In outline:
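Calculated as TC50 (neutral red uptake in 2.2.15 cells) divided by IC50 (HBsAg/HBeAg inhibition by EIA in 2.2.15 cells).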

For series [4], the system named is Hepatitis B virus. The series is described as follows: Antiviral activity against HBV infected in human HepG2(2.2.15) cells assessed as inhibition of viral DNA replication by measuring HBsAg and HBeAg production after 9 days by EIA. The class given is functional, organism-based. To be noted: HepG2 2.2.15, 216 h. In outline:
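Confluent 2.2.15 cells in RPMI 1640 with 2% FBS received test compounds daily (medium changed daily) for 8 consecutive days in a second protocol. Cells in the 24-well protocol were seeded at 1.0 × 10⁵ cells/mL in MEM with 10% FBS for 24 h. They were then exposed to drug for 9 days, with medium changed every 3 days. Supernatant HBsAg/HBeAg was read by EIA at days 6 and 9, and the test was run twice.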

Activity calls are given as the source filed them. The rule behind the calls is not given here. Square brackets hold non-standard residues; d marks the D form. Peptide text beside a SMILES is read from it. * marks the point of attachment. Phe(4-NO2) = N[C@@H](Cc1ccc([N+](=O)[O-])cc1)C(=O)O; 4Abz = Nc1ccc(C(=O)O)cc1; Propionyl = CCC(=O)*; Bz = O=C(c1ccccc1)*; ClAc = O=C(CCl)*

Regarding `COC(=O)[C@H](Cc1ccccc1)NC(=O)[C@H](Cc1ccccc1)NC(=O)c1ccncc1`, the inhibition result in series [1] was “inactive”. Further, the CC50 at 216 h in series [2] amounted to 1060 µM.
In the case of `COC(=O)[C@H](Cc1ccc([N+](=O)[O-])cc1)NC(=O)[C@H](Cc1ccc(O)cc1)NC(=O)c1ccncc1`, the inhibition entry in series [1] was “inactive”. The CC50 at 216 h in series [2] worked out at 238 µM.
In the same order, the values of `COC(=O)[C@H](Cc1ccccc1)NC(=O)[C@H](Cc1ccc(O)cc1)NC(=O)c1ccncc1` are “inactive” and 219 µM.
A word on the IC50: it is the concentration at which inhibition is half-maximal. As for `CCCCOc1ccc(C[C@H](NC(=O)[C@H](Cc2ccccc2)NC(=O)c2ccccc2)C(=O)[O-])cc1.[Na+]`, in series [3], the “Selectivity Index” value worked out at 15.2. Also, in series [4], the IC50 stood at 64.6 µM. Also, the CC50 at 216 h in series [2] came out at 979 µM.
For the compound `COC(=O)[C@H](Cc1ccccc1)NC(=O)[C@H](Cc1ccccc1)NC(=O)c1ccc(NC(=O)CN(C)C)cc1`, in series [1], the inhibition result was “inactive”. Further, the CC50 at 216 h in series [2] was found to be 111 µM.
`O=C(N[C@@H](Cc1ccccc1)C(=O)N[C@H](CO)Cc1ccccc1)c1ccc(CN2CCCC2)cc1`: in series [3], the “Selectivity Index” value amounted to 9.11. Further, the IC50 in series [4] amounted to 14.1 µM. In series [2], the CC50 at 216 h was determined as 128 µM.
In the same order, the values of `CCC(=O)Nc1ccc(C(=O)N[C@@H](Cc2ccccc2)C(=O)N[C@@H](Cc2ccccc2)C(=O)OC)cc1` ({Propionyl-4Abz}-Phe-Phe-OMe) are 90.45, 2.85 µM and 258 µM.
Consider `CC(=O)OC[C@H](Cc1ccccc1)NC(=O)[C@H](Cc1ccccc1)NC(=O)c1ccc(CN2CCOCC2)cc1`, for which the inhibition entry in series [1] is “inactive”. Also, in series [2], the CC50 at 216 h came out at 609 µM.
In the case of `O=C(N[C@@H](Cc1ccccc1)C(=O)N[C@H](CO)Cc1ccccc1)c1ccncc1`, in series [3], the “Selectivity Index” value came out at 7.39. Also, the IC50 in series [4] came to 28.9 µM. Further, the CC50 at 216 h in series [2] stood at 214 µM.
For the compound `COC(=O)[C@H](Cc1ccc([N+](=O)[O-])cc1)NC(=O)[C@H](Cc1ccccc1)NC(=O)c1ccncc1`, the inhibition entry in series [1] is “inactive”. In addition, in series [2], the CC50 at 216 h worked out at 812 µM.
With `COC(=O)[C@H](Cc1ccc(O)cc1)NC(=O)[C@H](Cc1ccccc1)NC(=O)c1ccncc1`, in series [3], the “Selectivity Index” value is reported as 161.01. Besides, the 50% inhibitory concentration (IC50) in series [4] came to 5.39 µM. Moreover, the CC50 at 216 h in series [2] turned out to be 867 µM.
As for `COC(=O)[C@H](Cc1ccccc1)NC(=O)[C@H](Cc1ccccc1)NC(=O)c1ccc(OCCN(C)C)cc1`, the “Selectivity Index” value in series [3] was found to be 4.74. In series [4], the half-inhibitory concentration (IC50) came to 105 µM. For the same compound, the CC50 at 216 h in series [2] amounted to 497 µM.
Turning to `CC(=O)Nc1ccc(C(=O)N[C@@H](Cc2ccc(O)cc2)C(=O)N[C@H](CO)Cc2ccccc2)cc1`, the inhibition entry in series [1] was “inactive”. Further, the CC50 at 216 h in series [2] worked out at 749 µM.
In the case of `COc1ccc(C[C@H](NC(=O)[C@H](Cc2ccccc2)NC(=O)c2ccccc2)C(=O)[O-])cc1.[Na+]` (Bz-Phe-Tyr(Me)-OH), the “Selectivity Index” value in series [3] came to 8.99. In addition, the IC50 in series [4] was 20.5 µM. In addition, in series [2], the CC50 at 216 h stood at 184 µM.
Consider `CC(=O)Nc1ccc(C(=O)N[C@@H](Cc2ccccc2)C(=O)N[C@H](CCl)Cc2ccccc2)cc1`, for which the “Selectivity Index” value in series [3] stood at 42.26. The IC50 in series [4] came out at 0.71 µM. Also, in series [2], the CC50 at 216 h amounted to 30.1 µM.
As for `COC(=O)[C@H](Cc1ccccc1)NC(=O)[C@H](Cc1ccccc1)NC(=O)c1ccc(NC(=O)CCl)cc1` ({ClAc-4Abz}-Phe-Phe-OMe), the inhibition entry in series [1] was “inactive”. Also, the CC50 at 216 h in series [2] was determined as 223 µM.
In the case of `CN(C)CCOc1ccc(C(=O)N[C@@H](Cc2ccccc2)C(=O)N[C@H](CO)Cc2ccccc2)cc1`, the “Selectivity Index” value in series [3] was 11.86. In addition, in series [4], the IC50 came to 27.6 µM. The CC50 at 216 h in series [2] was 327 µM.
As to `COC(=O)[C@H](Cc1ccc(O)cc1)NC(=O)[C@H](Cc1ccccc1)NC(=O)c1ccc(NC(C)=O)cc1` (Ac-[4Abz]-Phe-Tyr-OMe), the “Selectivity Index” value in series [3] is 85.09. For the same compound, in series [4], the IC50 came out at 9.06 µM. Also, the CC50 at 216 h in series [2] is 771 µM.
For the compound `CC(=O)OC[C@H](Cc1ccccc1)NC(=O)[C@H](Cc1ccccc1)NC(=O)c1ccc(CN(C)C)cc1`, the inhibition entry in series [1] was “inactive”. Further, the CC50 at 216 h in series [2] turned out to be 508 µM.
Take `CCOc1ccc(C[C@H](NC(=O)[C@H](Cc2ccccc2)NC(=O)c2ccccc2)C(=O)OC)cc1` (Bz-Phe-Tyr(Et)-OMe): in series [3], the “Selectivity Index” value is 58.61. Also, the IC50 in series [4] was determined as 14 µM. Further, the CC50 at 216 h in series [2] stood at 818 µM.
Regarding `CCOc1ccc(C[C@H](NC(=O)[C@H](Cc2ccccc2)NC(=O)c2ccccc2)C(=O)O)cc1` (Bz-Phe-Tyr(Et)-OH), the inhibition entry in series [1] is “inactive”. Moreover, the CC50 at 216 h in series [2] was 1010 µM.
Regarding `CN(C)Cc1ccc(C(=O)N[C@@H](Cc2ccccc2)C(=O)N[C@H](CO)Cc2ccccc2)cc1`, the “Selectivity Index” value in series [3] turned out to be 11.84. For the same compound, the IC50 in series [4] came to 15.8 µM. The CC50 at 216 h in series [2] was 188 µM.
In the case of `COC(=O)[C@H](Cc1ccccc1)NC(=O)[C@H](Cc1ccccc1)NC(=O)c1ccc(NC(=O)CN2CCCC2)cc1`, the inhibition entry in series [1] was “inactive”. Further, the CC50 at 216 h in series [2] was found to be 106 µM.
Consider `CCC(=O)Nc1ccc(C(=O)N[C@@H](Cc2ccccc2)C(=O)N[C@@H](Cc2ccc([N+](=O)[O-])cc2)C(=O)OC)cc1` ({Propionyl-4Abz}-Phe-[Phe(4-NO2)]-OMe), for which, in series [3], the “Selectivity Index” value is 33.53. Further, in series [4], the half-maximal inhibitory concentration (IC50) was 4.37 µM. The CC50 at 216 h in series [2] amounted to 147 µM.
In the same order, the values of `O=C(N[C@@H](Cc1ccccc1)C(=O)N[C@H](CO)Cc1ccccc1)c1ccc(CN2CCOCC2)cc1` are 11.25, 13.9 µM and 157 µM.
In the same order, the values of `CCCCOc1ccc(C[C@H](NC(=O)[C@H](Cc2ccccc2)NC(=O)c2ccccc2)C(=O)OC)cc1` are 6.6, 174 µM and 1150 µM.
Turning to `O=C(N[C@@H](Cc1ccc(O)cc1)C(=O)N[C@H](CO)Cc1ccccc1)c1ccncc1`, the inhibition result in series [1] was “inactive”. In series [2], the CC50 at 216 h came to 612 µM.

Values taken from ChEMBL document CHEMBL1817553, “Synthesis and biological evaluation of Matijing-Su derivatives as potent anti-HBV agents” (Bioorg Med Chem, 2011).
